Measured values reported in ChEMBL document CHEMBL4732100, “Water-soluble inhibitors of ABCG2 (BCRP) - A fragment-based and computational approach” (Eur J Med Chem, 2021).
Converted amounts (≈) assume the structure as drawn.

Key:
[1] = target: ATP-dependent translocase ABCB1 (Homo sapiens, UniProt P08183); assay: Inhibition of ABCB1 in human KB-V1 cells assessed as accumulation of substrate calcein-AM stain measured after 10 mins by fluorometric microplate reader assay; type: cell-based
Summary of the method: (§1)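 KB-V1 cells (ABCB1-overexpressing KB variant) kept under 330 nM vinblastine. Calcein-AM accumulation read by fluorescence after intracellular cleavage to calcein. Compounds tested up to 100 µM. Inhibition is normalized to 10 µM tariquidar set to 100% (Imax). Mean ± SEM from ≥3 experiments in triplicate.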

[2] = Thermodynamic solubility of compound in PBS at pH 7.4 […] by shake-flask method; type: physicochemical; settings: buffer
[3] = target: T1, Broad substrate specificity ATP-binding cassette transporter ABCG2 (Homo sapiens, UniProt Q9UNQ0); assay: Inhibition of human ABCG2 in human MCF7/Topo cells assessed as accumulation of substrate Hoechst […] stain measured after 2 hrs by fluorometric microplate reader assay; type: cell-based
T1 sequence (Q9UNQ0 whole entry): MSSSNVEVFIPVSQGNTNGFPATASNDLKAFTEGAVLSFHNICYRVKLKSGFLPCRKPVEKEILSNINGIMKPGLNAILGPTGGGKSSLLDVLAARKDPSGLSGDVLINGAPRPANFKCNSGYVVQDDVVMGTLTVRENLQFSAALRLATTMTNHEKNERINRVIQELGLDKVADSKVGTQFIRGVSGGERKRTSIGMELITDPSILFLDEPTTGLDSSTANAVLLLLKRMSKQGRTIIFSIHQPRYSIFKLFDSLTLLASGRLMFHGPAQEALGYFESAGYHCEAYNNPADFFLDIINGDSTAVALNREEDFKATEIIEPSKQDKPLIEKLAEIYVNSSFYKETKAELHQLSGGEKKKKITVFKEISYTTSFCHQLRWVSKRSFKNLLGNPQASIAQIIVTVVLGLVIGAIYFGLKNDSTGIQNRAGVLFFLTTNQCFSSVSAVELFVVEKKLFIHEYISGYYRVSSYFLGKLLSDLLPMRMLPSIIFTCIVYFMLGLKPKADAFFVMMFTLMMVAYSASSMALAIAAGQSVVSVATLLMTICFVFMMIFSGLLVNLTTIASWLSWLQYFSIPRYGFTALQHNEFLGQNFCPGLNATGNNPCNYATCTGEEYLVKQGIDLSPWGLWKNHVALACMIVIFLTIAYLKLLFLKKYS

ABCB1 = ABCB1 (Homo sapiens, UniProt P08183); assay: Inhibition of ABCB1 in human KB-V1 cells assessed as accumulation of substrate calcein-AM stain at 10 uM measured after 10 mins by fluorometric microplate reader assay relative to Tariquidar; type: cell-based; settings: probe calcein-AM, read-out: Imax; summary of the method: as §1
ABCG2 [4] = target: T2, ABCG2 (Homo sapiens, UniProt Q9UNQ0); assay: Inhibition of human ABCG2 in human MCF7/Topo cells assessed as accumulation of substrate Hoechst […] stain at 10 uM measured after 2 hrs by fluorometric microplate reader assay relative to FTC; type: cell-based; settings: read-out: Imax
T2 sequence (Q9UNQ0 whole entry): T1 sequence (Q9UNQ0 whole entry)

[5] = Inhibition of human ABCC1 expressed in MDCK-MRP1 cells assessed as accumulation of substrate calcein-AM stain measured after 1 hr by fluorometric microplate reader assay; type: cell-based, Canis lupus familiaris
Summary of the method: (§2)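 MDCK.2 cells transfected with human ABCC1 (MDCK.2-MRP1), trypsinized with 2X trypsin/EDTA for 30 min. Calcein-AM accumulation measured fluorometrically. Compounds tested up to 100 µM. Inhibition is normalized to 30 µM reversan set to 100% (Imax). Mean ± SEM from ≥3 experiments in triplicate.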

[6] = Kinetic solubility of compound in PBS at pH 7.4 measured after 2 hrs by turbidimetric measurement; settings: read-out: Kinetic_solubility
[7] = Cytotoxicity against human MCF7/Topo cells assessed as inhibition of cell proliferation at 1 uM measured by crystal violet based microplate reader assay
Summary of the method: (§3)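 MCF-7/Topo cells grown in DMEM/High with 2% (v/v) 200 mM L-glutamine and 10% FCS at 37 °C, 5% CO2, kept under 550 nM topotecan. Long-term incubation with inhibitor. Value given as corrected T/C = (T−C0)/(C−C0)·100 from absorbance; cytocidal effect (T−C0)/C0·100 when T<C0. Mean ± SEM of two to three experiments, each in octuplicate.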

MDCK-MRP1 = assay: Inhibition of human ABCC1 expressed in MDCK-MRP1 cells assessed as accumulation of substrate calcein-AM stain at 30 uM measured after 1 hr by fluorometric microplate reader assay relative to Reversan; type: cell-based; settings: Canis lupus familiaris; summary of the method: as §2
[8] = Stability of compound in human plasma at 200 uM measured up to 24 hrs by HPLC-MS analysis; type: ADME, cell-free
Summary of the method: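 Compound from 10 mM DMSO stock incubated in human CPD plasma at 37 °C for up to 24 h. Samples filtered (0.2 µm). Analyzed by RP-HPLC on a C8 column with acetonitrile/0.05% aq TFA gradient 20:80→95:5 over 12 min and UV detection at 220 nm. HPLC-MS run at 0 h and 24 h.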

ABCG2 [9] = target: T2, ABCG2; assay: Substrate activity at ABCG2 in human MCF7/Topo cells assessed as increase in ATPase activity measured after 1 hr by colorimetric assay relative to sulfasalazine; type: cell-based; settings: read-out: Imax
Summary of the method: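 Membranes prepared from MCF-7/Topo cells: homogenized in TMEP buffer pH 7 with protease inhibitors, 500 g spin, then 100,000 g for 1 h. Released inorganic phosphate read by molybdenum blue reaction. Basal activity set to 0% and 30 µM sulfasalazine to 100%. Concentration-response data; mean ± SEM of ≥3 experiments in triplicate.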

[10] = Cytotoxicity against human MCF7/Topo cells assessed as inhibition of cell proliferation at 10 uM measured by crystal violet based microplate reader assay; summary of the method: as §3

ATP-dependent translocase ABCB1, sequence (P08183 whole entry): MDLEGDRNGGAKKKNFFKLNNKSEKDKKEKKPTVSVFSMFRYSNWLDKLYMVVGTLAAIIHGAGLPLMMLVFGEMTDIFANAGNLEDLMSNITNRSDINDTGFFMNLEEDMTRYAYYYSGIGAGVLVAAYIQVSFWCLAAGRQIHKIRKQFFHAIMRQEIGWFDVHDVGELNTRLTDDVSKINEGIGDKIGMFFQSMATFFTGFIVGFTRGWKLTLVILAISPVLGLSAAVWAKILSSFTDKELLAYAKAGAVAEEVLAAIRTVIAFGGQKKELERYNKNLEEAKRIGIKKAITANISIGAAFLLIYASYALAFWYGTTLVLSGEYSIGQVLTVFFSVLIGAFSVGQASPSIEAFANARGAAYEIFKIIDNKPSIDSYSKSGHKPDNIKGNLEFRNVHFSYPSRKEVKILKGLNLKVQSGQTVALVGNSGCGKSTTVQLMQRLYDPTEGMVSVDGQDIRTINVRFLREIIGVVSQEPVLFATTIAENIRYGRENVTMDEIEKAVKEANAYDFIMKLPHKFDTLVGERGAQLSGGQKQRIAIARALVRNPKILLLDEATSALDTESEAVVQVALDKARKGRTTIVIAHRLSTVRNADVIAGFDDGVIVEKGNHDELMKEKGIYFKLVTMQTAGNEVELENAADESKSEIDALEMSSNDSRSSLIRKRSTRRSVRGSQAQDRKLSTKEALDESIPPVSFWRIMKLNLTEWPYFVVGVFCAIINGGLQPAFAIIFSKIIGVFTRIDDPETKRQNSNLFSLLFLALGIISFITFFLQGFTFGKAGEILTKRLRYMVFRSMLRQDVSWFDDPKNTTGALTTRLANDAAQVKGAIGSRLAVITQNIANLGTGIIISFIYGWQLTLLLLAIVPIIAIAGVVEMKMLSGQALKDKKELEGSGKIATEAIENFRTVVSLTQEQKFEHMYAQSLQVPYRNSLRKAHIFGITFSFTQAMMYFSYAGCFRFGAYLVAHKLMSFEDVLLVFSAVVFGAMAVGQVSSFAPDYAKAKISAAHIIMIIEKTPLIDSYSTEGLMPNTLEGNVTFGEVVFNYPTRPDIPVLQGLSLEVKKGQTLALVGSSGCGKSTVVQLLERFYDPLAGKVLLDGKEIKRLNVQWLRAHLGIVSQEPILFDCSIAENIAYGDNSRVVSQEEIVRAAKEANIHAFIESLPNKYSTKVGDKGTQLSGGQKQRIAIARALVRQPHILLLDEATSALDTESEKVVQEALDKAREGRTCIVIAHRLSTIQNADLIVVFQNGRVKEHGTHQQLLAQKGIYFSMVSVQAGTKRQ
ABCB1, sequence (P08183 whole entry): as above

SMILES	IC50 ([1]; kb-v1)	Therm_solubility [2] [µM]	IC50 ([3]; read-out: IC50) [nM]	Emax at 10 min, 10 µM (ABCB1) [%]	Emax at 2 h, 10 µM (ABCG2 [4]) [%]	IC50 [5]	IC50 ([1]; read-out: IC50) [nM]	solubility kinetic at 2 h [6] [µM]	IC50 ([3]; mcf7/topo)	Activity [7]	IC50 ([5]; read-out: IC50) [nM]	Imax (MDCK-MRP1) [%]	Stabilty [8]	Emax at 1 h (ABCG2 [9]) [%]	Activity [10]
COC(=O)c1ccc(-c2cn(-c3ccc(CCN4CCc5cc(OC)c(OC)cc5C4)cc3)nn2)cc1NC(=O)c1ccc2ccccc2n1	Not Active														
CCC(=O)c1ccc(-c2cn(-c3ccc(CCN4CCc5cc(OC)c(OC)cc5C4)cc3)nn2)cc1NC(=O)c1ccc(OC)cn1		0.119	116	> 13	68	Not Active	> 2780	3 (≈ 1.94 µg/mL)							
CCC(=O)c1ccc(-c2cn(CC(=O)O)nn2)cc1NC(=O)c1cc(=O)c2ccccc2o1	Not Active					Not Active		10 (≈ 4.46 µg/mL)	Not Active						
CCC(=O)c1ccc(-c2cn(-c3ccc(CCN4CCc5cc(OC)c(OC)cc5C4)cc3)nn2)cc1NC(=O)c1cc2ccccc2o1	Not Active	< 0.1	120		78	Not Active		7 (≈ 4.59 µg/mL)							
CCC(=O)c1ccc(-c2cn(-c3ccc(CCN4CCc5cc(OC)c(OC)cc5C4)cc3)nn2)cc1NC(=O)c1ccc2ccccc2c1	Not Active	< 0.1	249		70	Not Active		3 (≈ 2 µg/mL)							
CCC(=O)c1ccc(-c2cn(-c3ccc(CCN4CCc5cc(OC)c(OC)cc5C4)cc3)nn2)cc1NC(=O)c1ccc2c(n1)CCCC2	Not Active	< 0.1	180		63	Not Active		7 (≈ 4.7 µg/mL)							
CCC(=O)c1ccc(-c2cn(CCN3CCOCC3)nn2)cc1NC(=O)c1cc(=O)c2ccccc2o1		0.999	312	92	95		1340	10 (≈ 5.02 µg/mL)		Non-Toxic	2080	66			
CCC(=O)c1ccc(-c2cn(-c3ccc(CCN4CCc5cc(OC)c(OC)cc5C4)cc3)nn2)cc1NC(=O)c1cccc(C)n1		0.445	166	> 19	81	Not Active	> 9970	3 (≈ 1.89 µg/mL)							
CCC(=O)c1ccc(-c2cn(-c3ccc(CCN4CCc5cc(OC)c(OC)cc5C4)cc3)nn2)cc1NC(=O)c1cc(=O)c2ccccc2o1	Not Active	0.149	80		65	Not Active		7 (≈ 4.79 µg/mL)							
COC(=O)c1ccc(Br)cc1NC(=O)c1cc(=O)c2ccccc2o1	Not Active	0.109	140		91	Not Active		10 (≈ 4.02 µg/mL)							
COc1cc2c(cc1OC)CN(CCc1ccc(-n3cc(-c4ccccc4)nn3)cc1)CC2	Not Active		3610		41	Not Active									
CCC(=O)c1ccc(-c2cn(-c3ccc(CCN4CCc5cc(OC)c(OC)cc5C4)cc3)nn2)cc1NC(=O)c1cccc(OC)n1	Not Active	< 0.1	322		92	Not Active		7 (≈ 4.53 µg/mL)		Non-Toxic					
Cc1ccc(-c2cn(CCN3CCCC3)nn2)c(NC(=O)c2cc(=O)c3ccccc3o2)c1	Not Active	1.228	109		103	Not Active		7 (≈ 3.1 µg/mL)					Stable	29	
CCC(=O)c1ccc(-c2cn(CCN3CCCC3)nn2)cc1NC(=O)c1cc(=O)c2ccccc2o1	Not Active	1.483	158		70	Not Active		30 (≈ 14.6 µg/mL)							
Cc1ccc(-c2cn(CCN3CCOCC3)nn2)c(NC(=O)c2cc(=O)c3ccccc3o2)c1		1.144	188	> 13	108		> 1600	10 (≈ 4.6 µg/mL)			> 1470	> 22		46	Non-Toxic
CCC(=O)c1ccc(-c2cn(CCO)nn2)cc1NC(=O)c1cc(=O)c2ccccc2o1		0.575	> 1100	> 41	> 71		> 2290	3 (≈ 1.3 µg/mL)			> 1960	> 33			
CCC(=O)c1ccc(-c2cn(-c3ccc(CCN4CCc5cc(OC)c(OC)cc5C4)cc3)nn2)cc1NC(=O)c1cccc(N)n1	Not Active	< 0.1	82		75	Not Active		10 (≈ 6.32 µg/mL)							
CCC(=O)c1ccc(-c2cn(-c3ccc(CCN4CCc5cc(OC)c(OC)cc5C4)cc3)nn2)cc1NC(=O)c1ccc2ccccc2n1	Not Active	0.078						3 (≈ 2 µg/mL)							
COC(=O)c1ccc(Br)cc1NC(=O)c1ccc2ccccc2n1	Not Active		1920		86	Not Active									
CCC(=O)c1ccc(-c2cn(-c3ccc(CCN4CCc5cc(OC)c(OC)cc5C4)cc3)nn2)cc1NC(=O)c1cccc(O)n1		0.855	328	> 14	75	Not Active	> 18500	7 (≈ 4.43 µg/mL)							
Cc1ccc(-c2cn(CCO)nn2)c(NC(=O)c2cc(=O)c3ccccc3o2)c1	Not Active	< 0.1	447		91	Not Active		3 (≈ 1.17 µg/mL)							
CCC(=O)c1ccc(-c2cn(-c3ccc(CCN4CCc5cc(OC)c(OC)cc5C4)cc3)nn2)cc1NC(=O)c1cccc(Cl)n1	Not Active	< 0.1	116		95	Not Active		1 (≈ 0.651 µg/mL)							
CCC(=O)c1ccc(-c2cn(-c3ccc(CCN4CCc5cc(OC)c(OC)cc5C4)cc3)nn2)cc1NC(=O)c1cccc([N+](=O)[O-])n1	Not Active	< 0.1	70		91	Not Active		10 (≈ 6.62 µg/mL)							
